From PubChem BioAssay come the findings set out here.

The source made the active and inactive calls.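 Rule for the calls, unless noted: active = fluorescence slope after compound addition differing from the mean of all tested samples at 99.7% confidence, mostly higher but some lower; inactive = the rest.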

Test [1] is described as follows: inhibitors of TNFa-induced NFkB p65 translocation, primary screen, imaging, HUVEC, MLSMR starter and 10KST1 sets (AID 438;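 active = inhibition above 20% together with a positive visual image hit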;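 note: compound added about 3h40 before a 20 min TNFalpha stimulation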;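 for inhibition: signal is the nuclear over cytoplasmic p65 intensity ratio per well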). To be noted: HUVEC TNFa-induced p65 nuclear translocation; cell count: measured here: nuclei count (cytotoxicity indicator), at 2.08 µM; inhibition: at 2 µM, stronger effect = higher value, 0% TNFa-plus-vehicle, 100% no-TNFa wells.
The nature of test [2]: reduction of polyQ htt aggregates in cells – imaging, exon1htt(103Q)mCFP cells, high-content imaging, primary screen (AID 483;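 active = visual image review flags a hit and inhibition of aggregation exceeds 20%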;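 note: compound exposure lasted 3 days before fixation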;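 for nuclei count: percent of the per-plate median nuclei count of sample wells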). As to conditions: exon1htt(103Q)mCFP cell line, aggregate imaging, at 2 µM; inhibition of aggregation: stronger effect = higher value; nuclei count: measured here: cell count, toxicity.
Test [3] is described as follows: endothelial E-selectin expression blockers – imaging, HUVEC, immunofluorescence, MLSMR starter and 10KST1 sets, primary screen (AID 487;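 active = visually confirmed hit in the image check and inhibition above 20%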;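 for inhibition: signal is fraction of cell area covered by stained E-selectin grains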;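 for nuclei count: 100% = median nuclei count of all wells on the same plate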). As to conditions: HUVEC TNFalpha-induced E-selectin immunofluorescence imaging, at 2 µM; inhibition: stronger effect = higher value; nuclei count: measured here: cell number, toxicity.
Test [4] has as its target Voltage-gated potassium channel subunit beta-2 (Rattus norvegicus) (UniProt P62483). Kind of test: inhibitors of rat Kvbeta2 reductase activity – biochemical, NADPH fluorescence, primary screen (AID 622;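 active = fluorescence slope higher than the sample average by over 3 SD, cut at about -0.22 in these data, passing the limit was not always enough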;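 note: slope of raw intensity against log time taken from 70 to 1610 s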). As to conditions: recombinant KvBeta, 4-cyanobenzaldehyde reduction, at 10 µM, stronger effect = higher value.
Test [5] shares this target. Kind of test: enhancers of rat Kvbeta2 NADPH turnover – biochemical, NADPH fluorescence, primary screen (AID 623;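 active = NADPH fluorescence slope more negative than the mean of all samples by about 3 SD, 99.7% confidence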;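 note: fluorescence intensity change per second fitted from 20 to 320 s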). As to conditions: Recombinant KvBeta, NADPH fluorescence decrease slope, 10 min; at 10 µM; stronger effect = lower value.
Test [6] has as its target Muscarinic acetylcholine receptor M4 (Homo sapiens) (UniProt P08173). Briefly: M4-linked GIRK flux change, two-sided – cell-based, HEK293 M4/GIRK, thallium flux, BTC-AM, M4 allosteric agonist project, primary screen (AID 625).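 Note: thallium influx through GIRK channels coupled to M4 in HEK293 cells with BTC-AM dye.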 To be noted: at 10 µM, actives lie on both sides. In a few lines: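 Material – HEK293 cells with M4 receptor and GIRK channels · Buffer or medium – pH 7.3 thallium assay buffer · Doses – one dose, 10 µM final · Timing – cells overnight at 37 °C, BTC-AM loading 1 h, reads 2 min total · Measured by – kinetic fluorescence with BTC-AM dye · Controls – carbachol and DMSO controls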

A short description of test [7]: blockers of RIG-like receptor reporter activation – cell-based, Sendai virus stimulus, luciferase, 10K MLSCN set, TLR/RLR signaling modifier project, primary screen (AID 602276;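 active = inhibition at or above 50% at 10 µM; inactive = inhibition below 50%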;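 note: firefly luciferase from ISG56 promoter only with Renilla not read in this screen; 0% = Sendai virus plus DMSO and 100% = medium plus DMSO without virus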). To be noted: HEK293 RL24 IRF3 luciferase reporter, at 10 µM, stronger effect = higher value.
Test [8] can be described thus: TLR3 IRF3 reporter activation blockers – cell-based, poly I:C stimulus, luciferase, 10K MLSCN set, primary screen (AID 602277;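 active = inhibition of the reporter signal at or above 50%; inactive = inhibition below 50%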). As to conditions: HEK293-TLR3 RL24 IRF3 luciferase reporter, at 10 µM, stronger effect = higher value. On the technique in general: A reporter such as luciferase makes a cellular process visible.

Voltage-gated potassium channel subunit beta-2 (Rattus norvegicus), sequence (P62483 whole entry, looked up): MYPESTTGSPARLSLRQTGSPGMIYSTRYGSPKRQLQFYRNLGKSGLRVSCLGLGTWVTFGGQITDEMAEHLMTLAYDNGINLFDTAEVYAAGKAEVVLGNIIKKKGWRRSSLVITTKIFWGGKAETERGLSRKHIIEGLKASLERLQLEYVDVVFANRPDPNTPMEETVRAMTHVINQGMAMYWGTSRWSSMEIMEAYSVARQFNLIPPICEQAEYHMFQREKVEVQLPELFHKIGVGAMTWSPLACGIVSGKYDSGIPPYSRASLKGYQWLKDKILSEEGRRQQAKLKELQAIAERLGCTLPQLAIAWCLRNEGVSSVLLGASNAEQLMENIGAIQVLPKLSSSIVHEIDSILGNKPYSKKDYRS
Muscarinic acetylcholine receptor M4 (Homo sapiens), sequence (P08173 whole entry, looked up): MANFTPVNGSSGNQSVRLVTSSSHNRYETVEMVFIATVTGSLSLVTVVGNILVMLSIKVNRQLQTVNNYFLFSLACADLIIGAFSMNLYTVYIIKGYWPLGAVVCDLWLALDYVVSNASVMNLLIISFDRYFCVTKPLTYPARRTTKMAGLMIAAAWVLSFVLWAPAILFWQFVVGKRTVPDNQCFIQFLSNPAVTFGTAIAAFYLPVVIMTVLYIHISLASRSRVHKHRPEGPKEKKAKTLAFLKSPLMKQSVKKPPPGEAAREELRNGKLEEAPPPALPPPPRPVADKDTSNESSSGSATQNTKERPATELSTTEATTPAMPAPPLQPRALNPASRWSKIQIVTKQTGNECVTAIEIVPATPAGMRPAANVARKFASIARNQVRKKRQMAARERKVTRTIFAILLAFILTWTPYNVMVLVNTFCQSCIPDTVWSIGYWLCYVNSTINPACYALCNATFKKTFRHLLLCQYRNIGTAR

By inhibition is commonly meant the drop in the measured response relative to a control, in per cent. For `Cc1nnc2ccc(N3CCC4(CC3)OCCO4)nn12`, the cell count in test [1] stood at 538. The inhibition in test [1] is -21% (inactive); in test [3] it was -83% (inactive); in test [7], 12.5% (inactive); in test [8] it was 8.72% (inactive). Also, in test [2], the inhibition of aggregation is 9.6% (inactive). Besides, the figures for the nuclei count in test [2] and in test [3] were 112% and 117%, respectively. In addition, the results for the fluorescence slope in test [4] and in test [6] were -0.322 (inactive) and 0.00635 (inactive), respectively. Moreover, in test [5], the NADPH fluorescence slope was -3.3e-05 (inactive).

Turning to `COCCOC(=O)C1=C(C)N=c2s/c(=C\c3cccs3)c(=O)n2C1c1cccs1` (centres undefined), the cell count in test [1] turned out to be 331. The inhibition is -4.7% (inactive) in test [1], -148% (inactive) in test [3], -5.37% (inactive) in test [7] and -16.7% (inactive) in test [8]. Besides, in test [2], the inhibition of aggregation was -47% (inactive). For the same molecule, the nuclei count in test [2] came to 98.1%; in test [3], 110%. Further, the fluorescence slope in test [4] was -0.251 (inactive); in test [6] it was 0.00423 (inactive). Further, the NADPH fluorescence slope in test [5] was -1.4e-05 (inactive).

As to `CCNC(=O)Cn1cnc2c1c(=O)n(C)c(=O)n2C`, the cell count in test [1] amounted to 315. In addition, the inhibition is -12.5% (inactive) in test [1], 7.8% (inactive) in test [3], 12.1% (inactive) in test [7] and 14.3% (inactive) in test [8]. The inhibition of aggregation in test [2] is 4.3% (inactive). Moreover, the nuclei count in test [2] was 113%; in test [3], 106%. In addition, the fluorescence slope is -0.617 (inactive) in test [4] and 0.00466 (inactive) in test [6]. Besides, the NADPH fluorescence slope in test [5] was 7.5e-06 (inactive).

As for `COc1ccc(CNC(=O)c2cc(-c3ccc(OC)c(OC)c3)on2)cc1`, in test [1], the cell count is 383. The inhibition in test [1] is -7.2% (inactive); in test [3], 21.5% (inactive); in test [7] it was 15.2% (inactive); in test [8], -6.13% (inactive). Also, the inhibition of aggregation in test [2] is 2% (inactive). Moreover, the figures for the nuclei count in test [2] and in test [3] were 104% and 110%, respectively. Besides, the fluorescence slope in test [4] is -0.206 (inactive); in test [6], 0.00919 (inactive). Also, in test [5], the NADPH fluorescence slope is -1.8e-05 (inactive).

In the case of `Cc1cnnc2c1-c1nonc1CC2`, the cell count in test [1] turned out to be 347. In addition, the inhibition was 2% (inactive) in test [1], 5.6% (inactive) in test [3], 17.8% (inactive) in test [7] and 14.6% (inactive) in test [8]. Besides, the inhibition of aggregation in test [2] was -17.8% (inactive). The results for the nuclei count in test [2] and in test [3] were 109% and 116%, respectively. Moreover, the fluorescence slope in test [4] is -0.529 (inactive); in test [6] it was 0.00506 (inactive). Besides, the NADPH fluorescence slope in test [5] is 3.9e-05 (inactive).

Consider `Cc1noc(C)c1S(=O)(=O)NCCN1CCN(c2ccccc2)CC1`, for which, in test [1], the cell count was 413. Besides, the inhibition is -5.2% (inactive) in test [1], -42.6% (inactive) in test [3], 12.9% (inactive) in test [7] and 20.2% (inactive) in test [8]. Besides, the inhibition of aggregation in test [2] was -8.9% (inactive). Further, the nuclei count in test [2] was found to be 118%; in test [3], 141%. Also, the fluorescence slope in test [4] was -0.546 (inactive); in test [6], 0.0066 (inactive). Moreover, the NADPH fluorescence slope in test [5] is 4.8e-05 (inactive).

In the case of `COc1ccc(C2C(=O)N(C3CCCCC3)CC(=O)N2Cc2ccco2)cc1` (centres undefined), in test [1], the cell count turned out to be 632. Besides, the inhibition in test [1] was -15% (inactive); in test [3], -26.6% (inactive); in test [7], 16.7% (inactive); in test [8] it was 22.1% (inactive). Further, the inhibition of aggregation in test [2] is -40.5% (inactive). Further, the nuclei count in test [2] amounted to 124%; in test [3] it was 101%. In addition, the fluorescence slope in test [4] is -0.526 (inactive); in test [6], 0.00562 (inactive). Besides, the NADPH fluorescence slope in test [5] was 1.7e-05 (inactive).

`CCOC(=O)c1sc(C)c2c1NC(C)(c1cccs1)NC2=O` (centres undefined): in test [1], the cell count is 674. Further, the inhibition in test [1] is -2% (inactive); in test [3], -10.7% (inactive); in test [7], 5.21% (inactive); in test [8], 10.9% (inactive). Further, the inhibition of aggregation in test [2] is -5.5% (inactive). Moreover, the nuclei count is 104% in test [2] and 101% in test [3]. The fluorescence slope in test [4] was -0.49 (inactive); in test [6] it was 0.00453 (inactive). Moreover, the NADPH fluorescence slope in test [5] is 1.8e-05 (inactive).

Regarding `CCc1c(C)nc(N2CCN(Cc3ccccc3)CC2)[nH]c1=O`, the cell count in test [1] was found to be 623. Moreover, the inhibition in test [1] was -17.8% (inactive); in test [3], -51.5% (inactive); in test [7], 17.7% (inactive); in test [8] it was 10.6% (inactive). Further, the inhibition of aggregation in test [2] is 17.3% (inactive). Besides, the values for the nuclei count in test [2] and in test [3] were 120% and 106%, respectively. Also, the fluorescence slope in test [4] was -0.507 (inactive); in test [6] it was 0.00476 (inactive). The NADPH fluorescence slope in test [5] was 2.9e-05 (inactive).
